Our source for the IC50, Activity and concentration values is ChEMBL document CHEMBL1142958, “Carboxylated, heteroaryl-substituted chalcones as inhibitors of vascular cell adhesion molecule-1 expression for use in chronic inflammatory diseases” (J Med Chem, 2007).

The source made the active and inactive calls. No cut-off for these calls is given here.

Data set [1] can be described thus: Inhibition of TNF-alpha-induced VCAM1 expression in HPAECs. In kind it is functional, Homo sapiens. A digest of the protocol:
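Cells were seeded to reach 90–95% confluency the next day. They were stimulated with TNF-α (1 ng/mL) ± compound (final DMSO 0.25%) for about 16 h and scored visually for toxicity. Cell-surface VCAM-1 was measured by anti-VCAM-1 (0.25 µg/mL, 30 min, 37 °C), then HRP anti-mouse IgG and TMB, read at OD 450 nm. IC50 is relative to the TNF-only response; mean of ≥3 determinations.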

The species entered for data set [2] is Homo sapiens. As to the kind of experiment: Inhibition of TNF-alpha-induced E-selectin expression in HPAECs. In kind it is functional.
Data set [3] is filed under the species Homo sapiens. As to the kind of experiment: Inhibition of TNF-alpha-induced MCP1 expression in HPAECs. In kind it is functional.
For data set [4], the system named is PBMC. Description: Inhibition of LPS-induced IL1-beta secretion in HPBMCs at 5 uM. In kind it is functional, cell-based. As to conditions: Homo sapiens.
Data set [5] concerns Mus musculus. Description: Inhibition of airway eosinophilia in BALF in sc dosed ovalbumin-sensitized/challenged Balb/C mouse model of allergic airway inflammation after 14 days. In kind it is functional, organism-based. The procedure, abridged:
(§1)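 Male Balb/C mice, 5–6 weeks old, were sensitized i.p. with ovalbumin (8 µg) emulsified in aluminum hydroxide (1 mg) per mouse. They were then dosed s.c. in 2% Cremophor at 150, 100 or 50 mg/kg bid on days 11–13 and once on day 14. On day 14 lungs were lavaged (DMEM/F-12 + 5% FBS). Eosinophils were expressed as % of ≥300 Diff Quik-stained cytospin cells. Dexamethasone 3 mg/kg i.p. served as positive control.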

The species named for data set [6] is Rattus norvegicus. Description: Inhibition of paw swelling in rat adjuvant arthritis model. In kind it is functional, organism-based.
The species entered for data set [7] is Rattus norvegicus. Description: Inhibition of splenomegaly in rat adjuvant arthritis model. In kind it is functional, organism-based.
Data set [8] relates to Mus musculus. As to the kind of experiment: Inhibition of tissue eosinophilia in sc dosed ovalbumin-sensitized/challenged Balb/C mouse model of allergic asthma after 14 days. In kind it is functional, organism-based.
Data set [9] concerns Mus musculus. As to the kind of experiment: Activity in sc dosed ovalbumin-sensitized/challenged Balb/C mouse model of allergic asthma by measuring reduced IgE levels after 14 days. In kind it is functional, organism-based.
The subject of data set [10] is Mus musculus. Description: Activity in sc dosed ovalbumin-sensitized/challenged Balb/C mouse model of allergic asthma assessed as reduction of elevated lung mRNA levels of Th2 cytokines after 14 days. In kind it is functional, organism-based.
The test system of data set [11] is Mus musculus. As to the kind of experiment: Reduction of airway hyperresponsiveness in sc dosed ovalbumin-sensitized/challenged Balb/C mouse model of allergic asthma after 14 days. In kind it is functional, organism-based.
The test system of data set [12] is Mus musculus. As to the kind of experiment: Reduction of eosinophil level in BALF in ovalbumin-sensitized/challenged Balb/C mouse model of allergic airway inflammation at 100 mg/kg, po after 14 days. More on the design: scale not given: the % may be the effect or the level left. In kind it is functional.
The subject of data set [13] is Mus musculus. As to the kind of experiment: Reduction of eosinophil level in BALF in ovalbumin-sensitized/challenged Balb/C mouse model of allergic airway inflammation at 150 mg/kg, sc after 14 days. In kind it is functional. Further details: scale not given: the % may be the effect or the level left. As to conditions: route subcutaneous. The procedure, abridged:
as §1

Data set [14] in a line: Plasma concentration in ovalbumin-sensitized/challenged Balb/C mouse model of allergic airway inflammation at 50 mg/kg, sc after 14 days. More on the design: dose 50 mg/kg, route subcutaneous. In kind it is ADME, organism-based. A digest of the protocol: (§2)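 Ovalbumin/alum-sensitized male Balb/C mice received s.c. doses in 2% Cremophor, bid on days 11–13 and once on day 14. Blood for plasma drug level was collected at euthanasia on day 14, 2–3 h after the final dose.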

For data set [15], the system named is Mus musculus. Description: Reduction of eosinophil level in BALF in ovalbumin-sensitized/challenged Balb/C mouse model of allergic airway inflammation at 50 mg/kg, sc after 14 days. In kind it is functional. Further details: scale not given: the % may be the effect or the level left. The note with it: route subcutaneous. The procedure, abridged: as §1
Data set [16] can be described thus: Plasma concentration in ovalbumin-sensitized/challenged Balb/C mouse model of allergic airway inflammation at 100 mg/kg, sc after 14 days. In kind it is ADME, organism-based. Further details: dose 100 mg/kg, route subcutaneous. A digest of the protocol: as §2
The nature of data set [17]: Plasma concentration in ovalbumin-sensitized/challenged Balb/C mouse model of allergic airway inflammation at 150 mg/kg, sc after 14 days. In kind it is ADME, organism-based. Further details: dose 150 mg/kg, route subcutaneous. A digest of the protocol: as §2

The IC50 is the concentration at which inhibition is half-maximal. `COc1cc(OC)c(-c2nc3ccccc3[nH]2)cc1/C=C/C(=O)c1ccc(C(=O)O)cc1` registered an IC50 in data set [1] of 4.4 µM. The same measure, in the same setting: the result for `CCOc1cc(OC)c(/C=C/C(=O)c2ccc(C(=O)O)cc2)cc1-c1cccs1` reads 4.9 µM; that for `COc1cc(OC)c(-c2ccsc2)cc1/C=C/C(=O)c1ccc(C(=O)O)cc1`, 2.1 µM; that for `COCCOCCOc1cc(OC)c(/C=C/C(=O)c2ccc(C(=O)O)cc2)cc1-c1cccs1`, 6.5 µM.

In the case of `COc1cc(OCCN2CCOCC2)c(/C=C/C(=O)c2ccc(C(=O)O)cc2)cc1-c1cccs1`, in data set [1], the 50% inhibitory concentration (IC50) stood at 0.8 µM. With `COc1cc(OC)c(-c2cc3ccccc3s2)cc1/C=C/C(=O)c1ccc(C(=O)NCCN2CCOCC2)cc1`, in data set [1], the IC50 is 0.8 µM.

As to `COc1cc(OC)c(-c2cccs2)cc1/C=C/C(=O)c1cccc(C(=O)O)c1`, the IC50 in data set [1] is 4.2 µM. Regarding `CONC(=O)c1ccc(C(=O)/C=C/c2cc(-c3cc4ccccc4s3)c(OC)cc2OC)cc1`, the IC50 in data set [1] was 0.5 µM.

The compound `CCOC(=O)c1ccc(C(=O)/C=C/c2cc(-c3cc4ccccc4s3)c(OC)cc2OC)cc1` yielded an IC50 in data set [1] of 3.1 µM. In turn, `COc1cc(OC)c(-c2cc3ccccc3s2)cc1/C=C/C(=O)c1ccc(C(=O)NC(C)=O)cc1` returned an IC50 in data set [1] of 0.8 µM. Same read-out and setting: the same measure for `COc1cc(OC)c(-c2cc3ccccc3n2C(=O)OC(C)(C)C)cc1/C=C/C(=O)c1ccc(C(=O)O)cc1`: 1.2 µM.

On to `COc1cc(OC)c(-c2cc3ccccc3s2)cc1/C=C/C(=O)c1ccc(C(=O)O)cc1`, for which the midpoint of inhibition in [1], the IC50, lay at 0.6 µM. Also, the outcome in data set [2], in data set [3], in [4], in [9], in data set [10] and in data set [11] was Active. The Activity result in [5], in data set [6], in data set [7] and in data set [8] was “Dose-dependent effect” in each case.

The compound `COCCOCCOCCOc1cc(OC)c(-c2cccs2)cc1/C=C/C(=O)c1ccc(C(=O)O)cc1` came in with an IC50 in data set [1] of 4 µM.

For `CCc1cc(/C=C/C(=O)c2ccc(C(=O)O)cc2)c(OC)cc1OC`, in [1], the 50% inhibitory concentration (IC50) is 22 µM. As to `COCCOCCOc1cc(OC)c(-c2cccs2)cc1/C=C/C(=O)c1ccc(C(=O)O)cc1`, in data set [1], the IC50 was 1.3 µM. Still for that read-out and setting: the same measure for `COc1cc(OC)c(-c2csc(C)n2)cc1/C=C/C(=O)c1ccc(C(=O)O)cc1`: 2.5 µM; for `COc1cc(OC)c(-c2cccs2)cc1/C=C/C(=O)c1ccc(C(=O)O)cc1`: 3.8 µM. The compound `COc1cc(OCC(CO)CO)c(-c2cccs2)cc1/C=C/C(=O)c1ccc(C(=O)O)cc1` came in with a 50% inhibitory concentration (IC50) in data set [1] of 41 µM. On the same count and under the same terms, the result for `COc1cc(OC)c(-c2ccc(C)s2)cc1/C=C/C(=O)c1ccc(C(=O)O)cc1` reads 1 µM. Take `COc1ccc(-c2cccs2)cc1/C=C/C(=O)c1ccc(C(=O)O)cc1`: the IC50 in [1] was 3.1 µM.

In the case of `COc1cc(OCC(=O)N2CCOCC2)c(/C=C/C(=O)c2ccc(C(=O)O)cc2)cc1-c1cccs1`, the IC50 in [1] is 6 µM. `COc1cc(OC)c(-c2cccs2)cc1/C=C/C(=O)c1ccccc1C(=O)O` gave an IC50 in [1] of 8.6 µM.

Turning to `COc1cc(OC)c(-c2cc3ccccc3s2)cc1/C=C/C(=O)c1ccc(C(N)=O)cc1`, it took 0.2 µM to reach half-maximal inhibition in data set [1] (IC50). For the compound `COc1cc(OC)c(-c2cc3ccccc3o2)cc1/C=C/C(=O)c1ccc(C(=O)O)cc1`, 0.3 µM corresponded to half-maximal inhibition in data set [1] (IC50). Consider `COc1cc(OC)c(-c2cc3ccccc3[nH]2)cc1/C=C/C(=O)c1ccc(C(=O)O)cc1`, for which inhibition in [1] was half-maximal at 0.9 µM (IC50). Further, the Activity entry was “Dose-dependent effect” in data set [5], 43% in data set [12], 81% in data set [13] and 55% in [15]. Besides, the concentration at 336 h in [14] worked out at 10 µM; in [16] it was 14 µM; in data set [17] it was 19 µM. `COc1cc(OCCCN2CCOCC2)c(/C=C/C(=O)c2ccc(C(=O)O)cc2)cc1-c1cccs1` displayed an IC50 in [1] of 0.9 µM.

In data set [1], `COc1cc(OCC(CO)CO)c(/C=C/C(=O)c2ccc(C(=O)O)cc2)cc1-c1cccs1` returned a half-inhibitory concentration (IC50) of 21 µM. The compound `COc1cc(OC)c(-c2cc3ccccc3s2)cc1/C=C/C(=O)c1ccc(C(=O)NC(=O)C(C)C)cc1` showed an IC50 in data set [1] of 1.7 µM.
